Measured values reported in ChEMBL document CHEMBL3112513, “Synthesis, docking and pharmacological evaluation of novel indole based potential atypical antipsychotics” (2014).
Active and inactive are the calls of the source. No cut-off for these calls is given here.

Tests used:
Mus musculus [1] = assay: Antipsychotic activity in ip dosed albino lyka mouse assessed as reversal of apomorphine-induced mesh climbing response administered 10 mins prior to apomorphine challenge measured 10 to 30 mins post challenge; type: functional
Summary of the method: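 Test agent, saline or clozapine given ip; apomorphine 2.5 mg/kg ip 10 min later. Mice were placed in a mesh cage for 60 s at 10, 15, 20, 25 and 30 min post-apomorphine, with a naive baseline recorded first. Climbing scored 1 (one to three paws on mesh) or 2 (all four paws). Mean score per group.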

Mus musculus [2] = assay: Antipsychotic activity in albino lyka mouse assessed as reversal of apomorphine-induced stereotypy at 5 to 10 mg/kg, ip administered 10 mins prior to apomorphine challenge measured 10 to 30 mins post challenge; type: functional, organism-based
Summary of the method: (§1)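 Mice (same animals as the climbing test) dosed ip with test agent, saline vehicle or clozapine; apomorphine 2.5 mg/kg given 10 min later. Each mouse was placed in an inverted 500 ml beaker for 60 s at 10, 15, 20, 25 and 30 min post-apomorphine. Scored 1 (rearing, sniffing, grooming) or 2 (licking, biting). Three doses per compound, chosen by initial titration.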

Mus musculus [3] = assay: Antipsychotic activity in albino lyka mouse assessed as reversal of apomorphine-induced stereotypy at 2.5 to 7.5 mg/kg, ip administered 10 mins prior to apomorphine challenge measured 10 to 30 mins post challenge; type: functional, organism-based; summary of the method: as §1
Mus musculus [4] = assay: Antipsychotic activity in albino lyka mouse assessed as reversal of apomorphine-induced stereotypy at 2.5 to 5 mg/kg, ip administered 10 mins prior to apomorphine challenge measured 10 to 30 mins post challenge; type: functional, organism-based
Summary of the method: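 Mice given test compound, vehicle or clozapine i.p., then apomorphine 2.5 mg/kg i.p. 10 min later. Each mouse placed in an inverted 500 ml beaker for 60 s at 10, 15, 20, 25 and 30 min after apomorphine. Scored 1 (rearing, sniffing, grooming) or 2 (licking, biting), reported as mean score. Same mice as mesh-climbing test. Three dose levels, chosen by initial titration.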

Mus musculus [5] = assay: Antipsychotic activity in albino lyka mouse assessed as reversal of apomorphine-induced stereotypy at 2 to 7.5 mg/kg, ip administered 10 mins prior to apomorphine challenge measured 10 to 30 mins post challenge; type: functional, organism-based; summary of the method: as §1

SMILES | ED50 (Mus musculus [1]) | Activity (Mus musculus [2]) | Activity (Mus musculus [3]) | Activity (Mus musculus [4]) | Activity (Mus musculus [5])
Clc1ccccc1NCCCOc1ccccc1-c1cc2ccccc2[nH]1 | 6.23 mg/kg | inactive |  |  | 
COc1ccc(NCCCOc2ccc(-c3cc4ccccc4[nH]3)cc2)cc1 | 1.9 mg/kg |  | Active |  | 
COc1ccccc1NCCCOc1ccc(-c2cc3ccccc3[nH]2)cc1 | 1.7 mg/kg |  | Active |  | 
CN1CCN(C2=Nc3cc(Cl)ccc3Nc3ccccc32)CC1 [CLOZAPINE] | 3.07 mg/kg |  |  | inactive | 
Clc1ccc(NCCCOc2ccc(-c3cc4ccccc4[nH]3)cc2)cc1 | 1.8 mg/kg |  |  |  | inactive
Clc1ccc(NCCCOc2ccccc2-c2cc3ccccc3[nH]2)cc1 | 7.23 mg/kg | inactive |  |  | 
Clc1ccccc1NCCCOc1ccc(-c2cc3ccccc3[nH]2)cc1 | 1.6 mg/kg |  |  |  | inactive
